Experimental data: ChEMBL document CHEMBL3351606, “Targeting (cellular) lysosomal acid ceramidase by B13: design, synthesis and evaluation of novel DMG-B13 ester prodrugs” (Bioorg Med Chem, 2014)
Converted amounts (≈) assume the structure as drawn. The source made the active and inactive calls. The calls are words filed in the database; no cut-off is given here.

Tests used:
MCF7 [1] = test: Reduction in Sph level in human MCF7 cells at 30 uM by LC-MS/MS analysis; assay type: functional, cell-based
[2] = molecular target: T1, Acid ceramidase (Homo sapiens) (UniProt Q13510); details: MCF7, 50 uM
T1 sequence (whole entry): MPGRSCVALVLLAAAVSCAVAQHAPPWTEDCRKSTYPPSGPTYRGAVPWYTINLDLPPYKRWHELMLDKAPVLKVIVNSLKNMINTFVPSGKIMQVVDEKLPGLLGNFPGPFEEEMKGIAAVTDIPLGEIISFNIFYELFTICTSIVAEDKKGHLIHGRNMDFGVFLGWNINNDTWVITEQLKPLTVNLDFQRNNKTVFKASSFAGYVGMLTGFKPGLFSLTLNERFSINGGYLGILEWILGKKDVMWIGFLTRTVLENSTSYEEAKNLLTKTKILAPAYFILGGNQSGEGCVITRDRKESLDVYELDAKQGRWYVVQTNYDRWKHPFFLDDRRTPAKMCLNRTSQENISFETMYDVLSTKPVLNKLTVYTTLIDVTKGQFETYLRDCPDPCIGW

[3] = molecular target: T1, Acid ceramidase (Homo sapiens); test: Inhibition of ACDase in human MCF7 cell lysate using [9,10-3H] De-C16-Cer substrate at 50 uM after 1 hr by scintillation counting analysis; assay type: cell-free
Procedure, shortened: (§1)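 ACDase activity in MCF7 lysate (pH 4.5): [9,10-3H] D-e-C16-Cer and compound dried with 0.2% Triton X-100/0.4% cholate, then protein and 0.2 M acetate buffer with 0.5% Triton X-100 (pH 4.5) added; 1 h at 37 °C, stopped with Dole's solution; released [3H]palmitic acid scintillation-counted, pmol/mg protein/h, % control; duplicates.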

MCF7 [4] = test: Reduction in Sph level in human MCF7 cells at 50 uM after 5 hrs by LC-MS/MS analysis; assay type: functional; details: MCF7, 5 h
[5] = molecular target: T1, Acid ceramidase (Homo sapiens); test: Inhibition of ACDase in human MCF7 cells at 10 uM after 1 hr by cellular/scintillation counting analysis; assay type: cell-based
Procedure, shortened: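 MCF7 cells treated 1 h with compound or vehicle, washed in cold PBS and scraped; lysate ACDase activity then measured at pH 4.5 with [9,10-3H] D-e-C16-Cer, 1 h at 37 °C, released [3H]palmitic acid counted; pmol/mg protein/h, % control; quadruplicates.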

MCF7 [6] = test: Effect on lysosomal stability in human MCF7 cells assessed as recovery of Lysotracker Red uptake at 10 uM after 5 hrs by FACS analysis; assay type: functional, cell-based
Procedure, shortened: (§2)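 MCF7 cells seeded overnight, medium switched to 2% FBS with compound in ethanol or ethanol alone, 1 or 5 h at 37 °C, then Lysotracker Red DND-99 200 nM for 30 min at 37 °C. Cells trypsinized, washed and analysed by FACS (564–606 nm), at least 10,000 events per sample; lower fluorescence read as higher lysosomal pH; triplicates, % of control.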

[7] = molecular target: T1, Acid ceramidase (Homo sapiens); details: MCF7, 50 uM; remark: listed apart in the source
[8] = molecular target: T1, Acid ceramidase (Homo sapiens); details: MCF7, 50 uM; remark: listed apart in the source
MCF7 [9] = test: Induction in Cer level in human MCF7 cells at 50 uM after 1 hr by LC-MS/MS analysis; assay type: functional
MCF7 [10] = test: Induction in Cer level in human MCF7 cells at 50 uM after 24 hrs hr by LC-MS/MS analysis; assay type: functional
[11] = system: Alkaline ceramidase 2 (Homo sapiens); test: Inhibition of AlkCDase in microsomes of human HeLa cells using D-e-C18:1-Cer substrate up to 250 uM after 30 mins
Acid ceramidase = molecular target: T2, Acid ceramidase (Homo sapiens, UniProt Q13510); test: Inhibition of ACDase in human MCF7 cell lysate using [9,10-3H] De-C16-Cer substrate after 1 hr by scintillation counting analysis
T2 sequence (Q13510 whole entry): T1 sequence (whole entry)

MCF7 [12] = test: Drug formation in human MCF7 cells treated with LCL522 up to 2 to 5 hrs by LC-MS/MS analysis; assay type: ADME, cell-based
Procedure, shortened: (§3)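 MCF7 cells (RPMI 1640, 10% FBS) treated with test compound or vehicle (ethanol) over a time course up to 24 h; after washing with cold PBS and scraping, pellets spiked with internal standards, lipids extracted (ethyl acetate/isopropanol/water) and compounds quantified by LC–MS/MS in positive MRM mode against calibration curves, normalized to lipid phosphate; duplicates.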

[13] = Solubility in water at 25 degC; assay type: physicochemical
MCF7 [14] = test: Reduction in Sph level in human MCF7 cells at 50 uM after 24 hrs by LC-MS/MS analysis; assay type: functional; details: MCF7, 24 h
MCF7 [15] = test: Drug formation in human MCF7 cells treated with LCL596 up to 2 to 5 hrs by LC-MS/MS analysis; assay type: ADME, cell-based; procedure, shortened: as §3
MCF7 [16] = test: Induction in Cer level in human MCF7 cells at 10 uM after 1 hr by LC-MS/MS analysis; assay type: functional
Procedure, shortened: (§4)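 MCF7 cells treated 1 h with compound or ethanol vehicle; pellets spiked with internal standards, lipids extracted and Sph and total Cer quantified by LC–MS/MS in MRM mode, expressed as pmol per nmol lipid phosphate and as % of control; duplicates.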

[17] = molecular target: T1, Acid ceramidase (Homo sapiens); test: Inhibition of ACDase in human MCF7 cell lysate using [9,10-3H] De-C16-Cer substrate at 20 uM after 1 hr by scintillation counting analysis; assay type: cell-free; procedure, shortened: as §1
MCF7 [18] = test: Reduction in Sph level in human MCF7 cells at 10 uM after 1 hr by LC-MS/MS analysis; assay type: ADME, cell-based; details: MCF7, 1 h; procedure, shortened: as §4
[19] = Toxicity in rat; assay type: organism-based; details: in vivo
MCF7 [20] = test: Drug uptake in human MCF7 cells assessed as drug level at 10 uM after 24 hrs by LC-MS/MS analysis; assay type: ADME, cell-based; details: mcf7, 24 h; procedure, shortened: as §3
[21] = molecular target: T3, Sphingomyelin phosphodiesterase (Homo sapiens) (UniProt P17405); test: Inhibition of lysosomal ASMase activity in human MCF7 cells assessed as [methyl-14C]choline release at 10 uM after 1 hr; assay type: cell-based
T3 sequence (whole entry): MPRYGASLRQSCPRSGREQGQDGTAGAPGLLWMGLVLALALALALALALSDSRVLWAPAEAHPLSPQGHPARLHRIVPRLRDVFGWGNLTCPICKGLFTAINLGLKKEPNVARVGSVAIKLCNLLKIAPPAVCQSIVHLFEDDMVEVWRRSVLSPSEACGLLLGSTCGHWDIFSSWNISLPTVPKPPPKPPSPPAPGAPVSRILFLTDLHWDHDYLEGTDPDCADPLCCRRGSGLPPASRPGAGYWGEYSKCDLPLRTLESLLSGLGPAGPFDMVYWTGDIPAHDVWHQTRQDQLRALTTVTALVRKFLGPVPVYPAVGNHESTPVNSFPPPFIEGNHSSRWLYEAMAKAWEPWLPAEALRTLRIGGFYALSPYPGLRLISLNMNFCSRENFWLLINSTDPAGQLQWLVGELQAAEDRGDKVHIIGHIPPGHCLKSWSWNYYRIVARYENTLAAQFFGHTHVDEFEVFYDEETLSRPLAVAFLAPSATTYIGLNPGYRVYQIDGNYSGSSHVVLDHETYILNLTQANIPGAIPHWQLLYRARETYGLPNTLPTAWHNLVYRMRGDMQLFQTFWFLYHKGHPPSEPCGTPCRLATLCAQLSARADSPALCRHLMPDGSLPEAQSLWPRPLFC
Procedure, shortened: (§5)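 MCF7 cells treated 1 h with compound or vehicle, lysed in 0.2% Triton X-100/50 mm Tris-HCl pH 7.4 with EDTA and protease/phosphatase inhibitors; clarified lysate incubated with 100 µM porcine brain SM plus choline-[methyl-14C] SM in Triton micelles, 250 mM sodium acetate pH 5.0, 1.0 mM EDTA, 30 min at 37 °C; aqueous-phase 14C counted after Folch extraction; triplicates, % control.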

MCF7 [22] = test: Reduction in Sph level in human MCF7 cells at 1 uM after 1 hr by LC-MS/MS analysis; assay type: ADME, cell-based; details: MCF7, 1 h, read-out: INH; procedure, shortened: as §4
MCF7 [23] = test: Reduction in Sph level in human MCF7 cells at 1 uM after 5 hrs by LC-MS/MS analysis; assay type: ADME, cell-based; details: MCF7, 5 h
MCF7 [24] = test: Reduction in alpha-ACDase level in human MCF7 cells at 1 uM by Western blot analysis
[25] = system: Alkaline ceramidase 2 (Homo sapiens); test: Inhibition of AlkCDase in human HeLa cells expressing […] assessed as fold increase in Sph level at 10 uM after 1 hr by LC-MS/MS analysis
[26] = molecular target: Neutral ceramidase (Homo sapiens) (UniProt Q9NR71); test: Inhibition of NCDase in human MCF7 cells assessed as release of [3H] palmitic acid at 10 uM after 1 hr
MCF7 [27] = test: Reduction in alpha-ACDase level in human MCF7 cells at 10 uM by scintillation counting analysis; assay type: functional, cell-based; details: in the assay text read “Western blot analysis” for “scintillation counting analysis”, TDE = time-dependent effect
Procedure, shortened: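 MCF7 cells treated 1 and 5 h with compound or vehicle; lysates (35 µg protein) run on SDS gels, blotted, probed with mouse monoclonal anti-ACDase and HRP secondary; bands of the cleaved alpha-ACDase chain quantified by densitometry, normalized to actin, % control.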

[28] = molecular target: Neutral ceramidase (Homo sapiens) (UniProt Q9NR71); test: Inhibition of NCDase in human HeLa cells expressing ASAH2 assessed as increase in Sph level at 10 uM after 1 hr by LC-MS/MS analysis; assay type: cell-based
Procedure, shortened: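 HeLa cells stably carrying ACER2, ASAH2 or empty vector, grown to 60% confluence, given tetracycline 5 ng/mL overnight, then treated 1 h with compound (1 or 10 µM) or ethanol; sphingolipids extracted and Sph measured by LC–MS/MS per nmol lipid phosphate, also given as Sph ratio of ACER2 or ASAH2 cells to vector cells.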

[29] = system: Alkaline ceramidase 2 (Homo sapiens); test: Inhibition of AlkCDase in human HeLa cells expressing […] assessed as fold increase in Sph level at 1 uM after 1 hr by LC-MS/MS analysis
[30] = molecular target: T3, Sphingomyelin phosphodiesterase (Homo sapiens); test: Inhibition of lysosomal ASMase activity in human MCF7 cells assessed as [methyl-14C]choline release at 1 uM after 1 hr; assay type: cell-based; procedure, shortened: as §5
[31] = system: Alkaline ceramidase 2 (Homo sapiens); test: Inhibition of AlkCDase in human HeLa cells expressing […] assessed as increase in Sph level at 10 uM after 1 hr by LC-MS/MS analysis
MCF7 [32] = test: Effect on lysosomal stability in human MCF7 cells assessed as increase in Lysotracker Red uptake at 10 uM after 5 hrs by FACS analysis; assay type: ADME, cell-based; details: mcf7, 5 h; procedure, shortened: as §2

Chain of Neutral ceramidase (Homo sapiens) (Q9NR71 whole entry): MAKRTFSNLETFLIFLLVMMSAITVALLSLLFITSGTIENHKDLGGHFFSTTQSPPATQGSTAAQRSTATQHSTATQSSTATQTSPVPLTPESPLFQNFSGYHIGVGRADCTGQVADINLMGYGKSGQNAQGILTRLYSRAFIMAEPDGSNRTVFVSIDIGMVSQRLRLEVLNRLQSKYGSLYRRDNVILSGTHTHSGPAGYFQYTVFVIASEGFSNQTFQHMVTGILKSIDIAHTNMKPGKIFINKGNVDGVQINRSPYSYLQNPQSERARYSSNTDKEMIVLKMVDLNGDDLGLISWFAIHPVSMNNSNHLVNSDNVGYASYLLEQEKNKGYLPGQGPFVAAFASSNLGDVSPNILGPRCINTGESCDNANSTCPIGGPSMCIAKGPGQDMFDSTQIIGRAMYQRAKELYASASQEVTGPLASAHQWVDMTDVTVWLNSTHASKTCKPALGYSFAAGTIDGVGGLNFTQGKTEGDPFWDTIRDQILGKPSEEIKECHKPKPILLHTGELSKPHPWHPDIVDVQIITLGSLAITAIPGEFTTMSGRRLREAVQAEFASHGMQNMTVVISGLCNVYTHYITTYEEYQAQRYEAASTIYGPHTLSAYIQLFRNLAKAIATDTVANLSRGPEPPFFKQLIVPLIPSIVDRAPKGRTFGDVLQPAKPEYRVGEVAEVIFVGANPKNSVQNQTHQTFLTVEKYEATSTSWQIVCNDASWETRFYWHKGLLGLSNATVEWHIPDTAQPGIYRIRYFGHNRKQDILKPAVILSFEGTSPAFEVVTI

Row | SMILES | inhibition [3] | inhibition [5] | Activity (MCF7 [6]) | Drug metabolism (MCF7 [12]) | solubility [13] [mg/mL] | Activity (MCF7 [16]) | inhibition [17] | inhibition at 10 µM (MCF7 [18]) [%] | LD50 [19] [mg/kg] | Drug uptake (MCF7 [20]) | also measured
1 | CCCCCCCCCCCCCC(=O)N[C@H](CO)[C@H](O)c1ccc([N+](=O)[O-])cc1 | 95% | Active | inactive | metabolite_detected | 0.008 (≈ 18.9 µM) |  |  |  |  |  | inhibition (MCF7 [1]): Active; inhibition [2]: 50%; inhibition at 50 µM (MCF7 [4]): 70%; inhibition [7]: 40%; inhibition [8]: 20%; Activity (MCF7 [9]): 140%; Activity (MCF7 [10]): 270%; inhibition [11]: inactive; IC50 (Acid ceramidase): 27.7 µM; inhibition at 50 µM (MCF7 [14]): 40%
2 | CCCCCCCCCCCCCC(=O)N[C@H](CO)[C@H](OC(=O)CN(C)C)c1ccc([N+](=O)[O-])cc1.Cl | Active | Active |  |  |  | inactive | Active | 60 | 3900 | Active | Drug metabolism (MCF7 [15]): metabolite_detected
3 | CCCCCCCCCCCCCC(=O)N[C@H](COC(=O)CN(C)C)[C@H](OC(=O)CN(C)C)c1ccc([N+](=O)[O-])cc1.Cl | Active | Active | Active |  | 430 | 130% | Active | 97 | 3900 | 27% | inhibition [21]: 85%; inhibition at 1 µM (MCF7 [22]): 80%; inhibition at 1 µM (MCF7 [23]): 50%; Activity (MCF7 [24]): inactive; fold change (FC) [25]: 5; inhibition [26]: inactive; inhibition (MCF7 [27]): tde; inhibition [28]: inactive; fold change (FC) [29]: 2; inhibition [30]: 30%; inhibition [31]: Active
4 | CCCCCCCCCCCCCC(=O)N[C@H](COC(=O)CN(C)C)[C@H](O)c1ccc([N+](=O)[O-])cc1.Cl | Active | Active |  | metabolite_detected |  | inactive | Active | 60 | 3900 | Active | Activity (MCF7 [32]): 180%
